In ChEMBL document CHEMBL1130111, “The chemistry of pseudomonic acid. 18. Heterocyclic replacement of the alpha,beta-unsaturated ester: synthesis, molecular modeling, and antibacterial activity” (J Med Chem, 1997):

Tests used:
Staphylococcus aureus = assay: minimum inhibitory concentration (MIC) against Staphylococcus aureus NCTC 6571.; assay type: functional
Method in brief: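 Agar dilution MIC in blood agar base with 5% chocolated horse blood. Inoculum was an overnight nutrient broth culture, about 10^6 CFU per spot. Plates were incubated 18-24 h at 37 °C. MIC taken as the lowest concentration fully inhibiting growth.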

Isoleucine--tRNA ligase [1] = target: T1, Isoleucine--tRNA ligase (Staphylococcus aureus, UniProt P41972); assay: (§1) Inhibition concentration against Isoleucyl-tRNA synthetase from Staphylococcus aureus NCTC 6571
T1 sequence (P41972 whole entry): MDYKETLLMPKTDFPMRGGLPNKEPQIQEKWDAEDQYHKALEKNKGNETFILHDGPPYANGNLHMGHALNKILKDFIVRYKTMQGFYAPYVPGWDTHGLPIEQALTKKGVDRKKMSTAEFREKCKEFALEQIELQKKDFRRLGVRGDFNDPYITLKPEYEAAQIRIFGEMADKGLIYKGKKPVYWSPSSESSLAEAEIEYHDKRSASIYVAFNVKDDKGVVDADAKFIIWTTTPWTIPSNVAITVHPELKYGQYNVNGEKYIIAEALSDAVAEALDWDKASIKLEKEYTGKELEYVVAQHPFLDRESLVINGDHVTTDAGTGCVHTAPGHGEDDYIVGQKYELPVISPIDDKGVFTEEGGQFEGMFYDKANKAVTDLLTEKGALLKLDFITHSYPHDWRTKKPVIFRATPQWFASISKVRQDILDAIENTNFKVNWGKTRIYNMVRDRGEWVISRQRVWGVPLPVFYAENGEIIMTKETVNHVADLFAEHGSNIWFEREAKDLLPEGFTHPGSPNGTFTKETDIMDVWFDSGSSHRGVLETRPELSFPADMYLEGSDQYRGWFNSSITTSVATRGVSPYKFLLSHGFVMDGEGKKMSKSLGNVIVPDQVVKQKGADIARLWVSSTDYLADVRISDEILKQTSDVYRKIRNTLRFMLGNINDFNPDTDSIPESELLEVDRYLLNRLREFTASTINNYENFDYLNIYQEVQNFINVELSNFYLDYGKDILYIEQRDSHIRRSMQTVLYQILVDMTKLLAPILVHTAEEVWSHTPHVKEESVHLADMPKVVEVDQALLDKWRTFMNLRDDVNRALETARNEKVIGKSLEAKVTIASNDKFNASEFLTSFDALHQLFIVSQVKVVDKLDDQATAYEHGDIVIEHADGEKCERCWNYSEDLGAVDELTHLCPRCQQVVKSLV
Method in brief: (§2)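 IRS extracted from S. aureus grown to late stationary phase in shake flasks (Nutrient Broth No. 2). Cells were sonicated with lysostaphin, DNase-treated, dialysed against 20 mM Tris-HCl pH 8 with 5 mM MgCl2 and 2 mM DTT, then ultracentrifuged. Compound was preincubated with enzyme 5 min. Charging of E. coli tRNA with 4.8 µM [U-14C]-isoleucine and 5 mg/mL ATP was run 10 min at 37 °C. IC50 taken as 50% inhibition of 14C-Ile incorporation.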

[2] = target: T2, Isoleucine--tRNA ligase (Staphylococcus aureus) (UniProt P41972); assay: as §1; settings: concentration not given here; method in brief: as §2
T2 sequence (whole entry): T1 sequence (P41972 whole entry)

Isoleucine--tRNA ligase [3] = target: T1, Isoleucine--tRNA ligase; assay: Inhibition concentration against isoleucyl tRNA synthetase from Staphylococcus aureus NCTC 6571; method in brief: as §2

SMILES	MIC (Staphylococcus aureus)	IC50 (Isoleucine--tRNA ligase [1])	inhibition [2]	IC50 (Isoleucine--tRNA ligase [3])
C[C@H]([C@@H]1O[C@H]1C[C@H]1CO[C@@H](Cn2nnc(-c3ccccc3)n2)[C@H](O)[C@@H]1O)[C@H](C)O	8 ug m1 l-1	8.9 nM		
C/C(=C\C(=O)OCCCCCCCCC(=O)O)C[C@@H]1OC[C@H](C[C@@H]2O[C@H]2[C@@H](C)[C@H](C)O)[C@@H](O)[C@H]1O [MUPIROCIN]	0.13 ug m1 l-1	1.7 nM		
C[C@H]([C@@H]1O[C@H]1C[C@H]1CO[C@@H](Cc2cnc(-c3ccccc3)o2)[C@H](O)[C@@H]1O)[C@H](C)O	2 ug m1 l-1	4.71 nM		
CCOC(=O)/C=C(\C)C[C@@H]1OC[C@H](C[C@@H]2O[C@H]2[C@@H](C)[C@H](C)O)[C@@H](O)[C@H]1O	0.5 ug m1 l-1	2.95 nM		
C[C@H]([C@@H]1O[C@H]1C[C@H]1CO[C@@H](Cc2cc(-c3ccccc3)on2)[C@H](O)[C@@H]1O)[C@H](C)O	>64 ug m1 l-1		17%	
C[C@H]([C@@H]1O[C@H]1C[C@H]1CO[C@@H](Cc2csc(-c3ccccc3)n2)[C@H](O)[C@@H]1O)[C@H](C)O	>64 ug m1 l-1			14.3 nM
C[C@H]([C@@H]1O[C@H]1C[C@H]1CO[C@@H](Cc2nc(-c3ccccc3)no2)[C@H](O)[C@@H]1O)[C@H](C)O	4 ug m1 l-1	1.73 nM		
C[C@H]([C@@H]1O[C@H]1C[C@H]1CO[C@@H](Cc2nnc(-c3ccccc3)o2)[C@H](O)[C@@H]1O)[C@H](C)O	8 ug m1 l-1	5.19 nM		
C[C@H]([C@@H]1O[C@H]1C[C@H]1CO[C@@H](Cc2ncc(-c3ccccc3)o2)[C@H](O)[C@@H]1O)[C@H](C)O	>64 ug m1 l-1		0%	
C[C@H]([C@@H]1O[C@H]1C[C@H]1CO[C@@H](Cc2cc(-c3ccccc3)no2)[C@H](O)[C@@H]1O)[C@H](C)O	4 ug m1 l-1	13.1 nM		
